# According to ChEMBL document CHEMBL1145048, “Functionalized glycomers as growth inhibitors and inducers of apoptosis in human glioblastoma cells” (J Med Chem, 2003):
# What was measured:
# Assay type in all cases: functional, cell-based
# [1] = Glycomer activity determined as growth inhibition of human glioblastoma LN18 cells
# Summary of the method: (§1)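 Cells grown 24 h with FCS, then 24 h without FCS, then exposed to glycomers at increasing concentrations in serum-free medium for 24 h. MTT at 0.2 mg/mL was added for the last 2 h, formazan was dissolved in 0.1 N HCl/2-propanol and read at 540 nm. Growth inhibition = treated/control MTT reduction. IC50 is the concentration giving 50% inhibition from dose–response curves. Triplicate, mean ± SD.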
# [2] = Glycomer activity determined as growth inhibition of human glioblastoma LNZ308 cells; summary of the method: as §1
# [3] = Apoptosis index was determined against human glioblastoma LN18 cells at concentration of 25 uM after total exposure time of 24 hours
# Summary of the method: (§2)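 Cells seeded to half confluence in DMEM-10% FCS for 24 h, then held 24 h without FCS before glycomer addition in serum-free medium. At the end of the incubation, histone-associated DNA fragments (mono- and oligonucleosomes) in still-adherent cells were measured by photometric ELISA (absorbance 405 nm). Apoptosis index = absorbance of treated / untreated wells, untreated set at 1.00. Done in triplicate.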
# [4] = Apoptosis index was determined against human glioblastoma LNZ308 cells at concentration of 25 uM after otal exposure time of 24 hours; summary of the method: as §2
# [5] = Efficacy index was evaluated as ratio of apoptosis index to MTT reduction for human glioblastoma LNZ308 cells at 22.5 uM concentration
# Summary of the method: (§3)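 Cells grown 24 h with FCS, then deprived of FCS for 10 h, then exposed to glycomers for 12 h. In adherent cells, MTT reduction (540 nm), [3H]-thymidine incorporation (cpm) and nucleosome-fragment apoptosis index (treated vs control) were measured. Efficacy index = ratio of thymidine incorporation or apoptosis index to MTT reduction.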
# [6] = Efficacy index was evaluated as ratio of apoptosis index to MTT reduction for human glioblastoma LN18 cells at 4.5 uM concentration; summary of the method: as §3
# [7] = Efficacy index was evaluated as ratio of inhibition of DNA synthesis (3HT incorporation) to inhibition of growth(MTT) for human glioblastoma LNZ308 cells at 0 uM concentration; summary of the method: as §3
# [8] = Efficacy index was evaluated as ratio of apoptosis index to MTT reduction for human glioblastoma LNZ308 cells at 0 uM concentration; summary of the method: as §3
# [9] = Efficacy index was evaluated as ratio of inhibition of DNA synthesis (3HT incorporation) to inhibition of growth(MTT) for human glioblastoma LN18 cells at 4.5 uM concentration; summary of the method: as §3
# [10] = Apoptosis index was determined against human glioblastoma LN18 cells at concentration of 11 uM after total exposure time of 15 hours; summary of the method: as §2
# [11] = Efficacy index was evaluated as ratio of apoptosis index to MTT reduction for human glioblastoma LNZ308 cells at 4.5 uM concentration; summary of the method: as §3
# [12] = Efficacy index was evaluated as ratio of inhibition of DNA synthesis (3HT incorporation) to inhibition of growth(MTT) for human glioblastoma LN18 cells at 0 uM concentration; summary of the method: as §3
# [13] = Efficacy index was evaluated as ratio of apoptosis index to MTT reduction for human glioblastoma LN18 cells at 22.5 uM concentration; summary of the method: as §3
# [14] = Efficacy index was evaluated as ratio of inhibition of DNA synthesis (3HT incorporation) to inhibition of growth(MTT) for human glioblastoma LN18 cells at 22.5 uM concentration; summary of the method: as §3
# [15] = Efficacy index was evaluated as ratio of inhibition of DNA synthesis (3HT incorporation) to inhibition of growth(MTT) for human glioblastoma LNZ308 cells at 22.5 uM concentration; summary of the method: as §3
# [16] = Efficacy index was evaluated as ratio of apoptosis index to MTT reduction for human glioblastoma LN18 cells at 0 uM concentration; summary of the method: as §3
# [17] = Efficacy index was evaluated as ratio of inhibition of DNA synthesis (3HT incorporation) to inhibition of growth(MTT) for human glioblastoma LNZ308 cells at 11.3 uM concentration; summary of the method: as §3
# [18] = Efficacy index was evaluated as ratio of apoptosis index to MTT reduction for human glioblastoma LNZ308 cells at 11.3 uM concentration; summary of the method: as §3
# [19] = Apoptosis index was determined against human glioblastoma LNZ308 cells at concentration of 11 uM after total exposure time of 15 hours; summary of the method: as §2
# [20] = Efficacy index was evaluated as ratio of apoptosis index to MTT reduction for human glioblastoma LN18 cells at 11.3 uM concentration; summary of the method: as §3
# [21] = Efficacy index was evaluated as ratio of inhibition of DNA synthesis (3HT incorporation) to inhibition of growth(MTT) for human glioblastoma LN18 cells at 11.3 uM concentration; summary of the method: as §3
# [22] = Apoptosis index was determined against human glioblastoma LNZ308 cells at concentration of 25 uM after total exposure time of 24 hours; summary of the method: as §2
smiles,measurement,setting,value
C=CCO[C@@H]1[C@H](O)[C@H](Oc2ccc(I)cc2)O[C@@H](COS(=O)(=O)c2cccc(C(F)(F)F)c2)[C@H]1O,IC50,"[1]; Homo sapiens, LN-18",21 µM
same,IC50,"[2]; Homo sapiens, LNZ308",19 µM
C=CCO[C@H]1[C@H](O)[C@H](COS(=O)(=O)c2cccc(C(F)(F)F)c2)O[C@@H](Oc2ccc(I)cc2)[C@H]1OC(=O)CCC (stereo in doubt; 8c) [listing 1 of 2 here],IC50,[1]; ln18,43 µM
same,IC50,[2]; lnz308,41 µM
CCCC(=O)O[C@@H]1[C@H](Oc2ccc(I)cc2)O[C@@H](COCc2ccccc2)[C@@H](O)[C@@H]1OCCO,IC50,"[1]; Homo sapiens, LN-18",> 50 µM
same,IC50,"[2]; Homo sapiens, LNZ308",> 50 µM
C=CCO[C@H]1[C@H](O)[C@H](COS(=O)(=O)c2cccc(C(F)(F)F)c2)O[C@@H](Oc2ccc(I)cc2)[C@H]1OC(=O)CCC (stereo in doubt; 8c) [listing 2 of 2 here],Apoptosis index,[3],0.44
same,Apoptosis index,[4],0.41
C=CCO[C@H]1[C@H](O)[C@H](COCc2ccccc2)O[C@@H](Oc2ccc(I)cc2)[C@H]1OC(=O)CC,Efficacy index,[5],2.32
same,Efficacy index,[6],1.92
same,Efficacy index,[7],9.79
same,Efficacy index,[8],0.95
same,Efficacy index,[9],6.23
same,Apoptosis index,[10],3.67
same,Efficacy index,[11],0.62
same,Efficacy index,[12],16.2
same,Efficacy index,[13],8.3
same,IC50,"[1]; Homo sapiens, LN-18",11.5 µM
same,Efficacy index,[14],0.58
same,Efficacy index,[15],0.34
same,Efficacy index,[16],0.93
same,Efficacy index,[17],2.04
same,Efficacy index,[18],0.7
same,Apoptosis index,[19],0.91
same,Efficacy index,[20],4.85
same,Efficacy index,[21],0.09
same,IC50,"[2]; Homo sapiens, LNZ308",17.5 µM
CCCO[C@H]1[C@H](O)[C@H](COCc2ccccc2)O[C@@H](Oc2ccc(OC)cc2)[C@H]1OC(C)=O,IC50,"[1]; Homo sapiens, LN-18",> 50 µM
same,IC50,"[2]; Homo sapiens, LNZ308",> 50 µM
C=CCO[C@@H]1[C@H](OC(=O)CC)[C@H](Oc2ccc(I)cc2)O[C@@H](COS(=O)(=O)c2cccc(C(F)(F)F)c2)[C@H]1OCc1ccc(OC)cc1,IC50,"[1]; Homo sapiens, LN-18",> 50 µM
same,IC50,"[2]; Homo sapiens, LNZ308",> 50 µM
C=CCOC1C(O)C(CNS(=O)(=O)c2cccc(C(F)(F)F)c2)OC(Oc2ccc(I)cc2)C1OC(=O)CCC (stereo in doubt; 10b),IC50,[1]; ln18,6.5 µM
same,IC50,"[2]; Homo sapiens, LNZ308",17.5 µM
CCCC(=O)O[C@@H]1[C@H](Oc2ccc(I)cc2)O[C@@H](COCc2ccccc2)[C@@H](O)[C@@H]1OC,IC50,"[1]; Homo sapiens, LN-18",> 50 µM
same,IC50,"[2]; Homo sapiens, LNZ308",> 50 µM
C=CCO[C@H]1[C@@H](O)[C@H](COCc2ccccc2)O[C@@H](Oc2ccc(I)cc2)[C@H]1OC(=O)CCC,IC50,"[1]; Homo sapiens, LN-18",20 µM
same,IC50,"[2]; Homo sapiens, LNZ308",37 µM
C=CCO[C@@H]1[C@H](O)[C@H](Oc2ccc(Br)cc2)O[C@@H](COCc2ccccc2)[C@H]1O,Apoptosis index,[3],1.19
same,IC50,"[1]; Homo sapiens, LN-18",> 50 µM
same,IC50,"[2]; Homo sapiens, LNZ308",> 50 µM
C=CCOC1C(O)C(CNS(=O)(=O)c2cccc(C(F)(F)F)c2)OC(Oc2ccc(I)cc2)C1OC(=O)CC (centres undefined),Efficacy index,[5],6.18
same,Efficacy index,[6],0.88
same,Efficacy index,[8],0.95
same,Efficacy index,[9],3.11
same,Apoptosis index,[10],0.98
same,Efficacy index,[11],0.72
same,Efficacy index,[12],16.2
same,Efficacy index,[13],8.43
same,Efficacy index,[14],0.47
same,Efficacy index,[15],0.35
same,Efficacy index,[16],0.93
same,Efficacy index,[17],0.64
same,Efficacy index,[18],1.81
same,Apoptosis index,[19],1.45
same,Efficacy index,[20],1.63
same,Efficacy index,[21],0.07
C=CCOC1C(O)C(CNS(=O)(=O)c2cccc(C(F)(F)F)c2)OC(Oc2ccc(I)cc2)C1O (centres undefined),IC50,"[1]; Homo sapiens, LN-18",16 µM
same,IC50,"[2]; Homo sapiens, LNZ308",27 µM
C=CCO[C@H]1[C@H](O)[C@H](COCc2ccccc2)O[C@@H](Oc2ccc(I)cc2)[C@H]1OC(=O)CCC,Apoptosis index,[3],1.6
same,IC50,"[1]; Homo sapiens, LN-18",7.5 µM
same,Apoptosis index,[22],2.27
same,IC50,"[2]; Homo sapiens, LNZ308",11.5 µM
C=CCO[C@H]1[C@@H](O)[C@H](COS(=O)(=O)c2cccc(C(F)(F)F)c2)O[C@@H](Oc2ccc(I)cc2)[C@H]1OC(=O)C(C)C,IC50,"[1]; Homo sapiens, LN-18",18.5 µM
same,IC50,"[2]; Homo sapiens, LNZ308",18 µM
